From ChEMBL document CHEMBL1212781, “VIM-19, a metallo-beta-lactamase with increased carbapenemase activity from Escherichia coli and Klebsiella pneumoniae” (2010) come the findings set out here.

The Km is the substrate concentration at which the rate is half of its maximum. The kcat is the number of substrate molecules converted per active site and unit of time at saturation. What is called kcat/Km is the turnover number divided by the Michaelis constant.

Bounds are passed on as bounds.

Data set [1] relates to CC(C)(O/N=C(\C(=O)N[C@@H]1C(=O)N2C(C(=O)[O-])=C(C[n+]3ccccc3)CS[C@H]12)c1csc(N)n1)C(=O)O. In words: (§1) Hydrolytic activity of beta-lactamase VIM-1 expressed in Escherichia coli TOP10 by spectrophotometry.
For data set [2], the system named is CC1(C)S[C@@H]2[C@H](NC(=O)Cc3ccccc3)C(=O)N2[C@H]1C(=O)O. Described as §1.
In data set [3] the test system is CCN1CCN(C(=O)N[C@@H](C(=O)N[C@@H]2C(=O)N3[C@@H]2SC(C)(C)[C@@H]3C(=O)O)c2ccccc2)C(=O)C1=O. The description is as §1.
Data set [4] relates to CO/N=C(\C(=O)N[C@@H]1C(=O)N2C(C(=O)O)=C(COC(C)=O)CS[C@H]12)c1csc(N)n1. The description is as §1.
The test system of data set [5] is CO[C@@]1(NC(=O)Cc2cccs2)C(=O)N2C(C(=O)O)=C(COC(N)=O)CS[C@@H]21. Described as §1.
The test system of data set [6] is C[C@@H](O)[C@H]1C(=O)N2C(C(=O)O)=C(S[C@@H]3CN[C@H](C(=O)N(C)C)C3)[C@H](C)[C@H]12. The description is as §1.
Data set [7] concerns CC(C)(O/N=C(\C(=O)N[C@@H]1C(=O)N2C(C(=O)[O-])=C(C[n+]3ccccc3)CS[C@H]12)c1csc(N)n1)C(=O)O. In words: (§2) Ratio of Kcat to Km for beta-lactamase VIM-1 expressed in Escherichia coli TOP10 by spectrophotometry.
Data set [8] concerns CC1(C)S[C@@H]2[C@H](NC(=O)Cc3ccccc3)C(=O)N2[C@H]1C(=O)O. Described as §2.
In data set [9] the test system is CCN1CCN(C(=O)N[C@@H](C(=O)N[C@@H]2C(=O)N3[C@@H]2SC(C)(C)[C@@H]3C(=O)O)c2ccccc2)C(=O)C1=O. Described as §2.
For data set [10], the system named is CO/N=C(\C(=O)N[C@@H]1C(=O)N2C(C(=O)O)=C(COC(C)=O)CS[C@H]12)c1csc(N)n1. Described as §2.
Data set [11] has as its system CO[C@@]1(NC(=O)Cc2cccs2)C(=O)N2C(C(=O)O)=C(COC(N)=O)CS[C@@H]21. The data set is described as §2.
Data set [12] concerns C[C@@H](O)[C@H]1C(=O)N2C(C(=O)O)=C(S[C@@H]3CN[C@H](C(=O)N(C)C)C3)[C@H](C)[C@H]12. The description is as §2.
For data set [13], the system named is CC(C)(O/N=C(\C(=O)N[C@@H]1C(=O)N2C(C(=O)[O-])=C(C[n+]3ccccc3)CS[C@H]12)c1csc(N)n1)C(=O)O. As to the kind of experiment: (§3) Hydrolytic activity of beta-lactamase VIM-19 expressed in Escherichia coli TOP10 by spectrophotometry. An outline of the steps:
(§4)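 Enzyme came from E. coli TOP10 (pVIM-19) grown overnight at 37°C in Trypticase soy broth with amoxicillin (100 μg/ml) and kanamycin (30 μg/ml). The sonicated, cleared extract was purified on Q-Sepharose with a 0–1 M NaCl gradient, in Bis-Tris then cacodylate pH 6.5 buffers.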

Data set [14] has as its system CC1(C)S[C@@H]2[C@H](NC(=O)Cc3ccccc3)C(=O)N2[C@H]1C(=O)O. The description is as §3. An outline of the steps:
as §4

For data set [15], the system named is CCN1CCN(C(=O)N[C@@H](C(=O)N[C@@H]2C(=O)N3[C@@H]2SC(C)(C)[C@@H]3C(=O)O)c2ccccc2)C(=O)C1=O. The description is as §3. An outline of the steps:
as §4

Data set [16] deals with CO/N=C(\C(=O)N[C@@H]1C(=O)N2C(C(=O)O)=C(COC(C)=O)CS[C@H]12)c1csc(N)n1. The data set is described as §3. The method, boiled down: as §4
Data set [17] has as its system CO[C@@]1(NC(=O)Cc2cccs2)C(=O)N2C(C(=O)O)=C(COC(N)=O)CS[C@@H]21. The description is as §3. The method, boiled down:
as §4

Data set [18] relates to C[C@@H](O)[C@H]1C(=O)N2C(C(=O)O)=C(S[C@@H]3CN[C@H](C(=O)N(C)C)C3)[C@H](C)[C@H]12. The data set is described as §3. An outline of the steps:
as §4

For data set [19], the system named is C[C@@H](O)[C@H]1C(=O)N2C(C(=O)O)=C(S[C@@H]3CN[C@H](C(=O)Nc4cccc(C(=O)O)c4)C3)[C@H](C)[C@H]12. Described as §3. The method, boiled down: as §4
The test system of data set [20] is CC(C)(O/N=C(\C(=O)N[C@@H]1C(=O)N2C(C(=O)[O-])=C(C[n+]3ccccc3)CS[C@H]12)c1csc(N)n1)C(=O)O. In words: (§5) Ratio of Kcat to Km for beta-lactamase VIM-19 expressed in Escherichia coli TOP10 by spectrophotometry. The method, boiled down: as §4
Data set [21] relates to CC1(C)S[C@@H]2[C@H](NC(=O)Cc3ccccc3)C(=O)N2[C@H]1C(=O)O. The description is as §5. An outline of the steps: as §4
For data set [22], the system named is CCN1CCN(C(=O)N[C@@H](C(=O)N[C@@H]2C(=O)N3[C@@H]2SC(C)(C)[C@@H]3C(=O)O)c2ccccc2)C(=O)C1=O. The description is as §5. An outline of the steps:
as §4

Data set [23] relates to CO/N=C(\C(=O)N[C@@H]1C(=O)N2C(C(=O)O)=C(COC(C)=O)CS[C@H]12)c1csc(N)n1. Described as §5. An outline of the steps: as §4
Data set [24] relates to CO[C@@]1(NC(=O)Cc2cccs2)C(=O)N2C(C(=O)O)=C(COC(N)=O)CS[C@@H]21. Described as §5. An outline of the steps:
as §4

Data set [25] has as its system C[C@@H](O)[C@H]1C(=O)N2C(C(=O)O)=C(S[C@@H]3CN[C@H](C(=O)N(C)C)C3)[C@H](C)[C@H]12. Described as §5. The method, boiled down: as §4
For data set [26], the system named is C[C@@H](O)[C@H]1C(=O)N2C(C(=O)O)=C(S[C@@H]3CN[C@H](C(=O)Nc4cccc(C(=O)O)c4)C3)[C@H](C)[C@H]12. The description is as §5. The method, boiled down: as §4

As to “BlaVIM-1 (Escherichia coli) (from UniProt Q8GDC1)”, the Km in [1] stood at 800 µM; in data set [2], 850 µM; in [3] it was 3500 µM; in data set [4], 250 µM; in [5], 130 µM; in data set [6] it was 50 µM. Besides, in data set [1], the kcat came to 60 s⁻¹. Also, the kcat/Km was found to be 100000 M⁻¹ s⁻¹ in data set [7]; 50000 M⁻¹ s⁻¹ in [8]; 500000 M⁻¹ s⁻¹ in [9]; 700000 M⁻¹ s⁻¹ in data set [10]; 200000 M⁻¹ s⁻¹ in data set [11]; 300000 M⁻¹ s⁻¹ in data set [12].
“Metallo-beta-lactamase VIM-19 (Escherichia coli) (from UniProt D2D9J0)”: the Km is more than 1000 µM in data set [13]; 300 µM in data set [14]; 30 µM in data set [16]; 60 µM in data set [17]; 15 µM in data set [18]; 200 µM in [19]. In addition, the kcat in data set [13] is more than 20 s⁻¹; in [14], 1300 s⁻¹; in data set [15], 860 s⁻¹; in [16], 900 s⁻¹; in data set [17] it was 30 s⁻¹; in data set [19] it was 15 s⁻¹. For the same substance, the kcat/Km in data set [20] is 20000 M⁻¹ s⁻¹; in [21], 5e+06 M⁻¹ s⁻¹; in [22], 4e+06 M⁻¹ s⁻¹; in data set [23] it was 3e+07 M⁻¹ s⁻¹; in data set [24], 500000 M⁻¹ s⁻¹; in data set [25], 2e+06 M⁻¹ s⁻¹. In data set [26], the kcat/Km was found to be 100000 M⁻¹ s⁻¹.
